Assay outcomes: PubChem, several laboratories
procasp3 activ: activators of human procaspase-3; P42574; recombinant procaspase-3 D3A, Ac-DEVD-pNA absorbance 405 nm; activation, % at 8.5 µM; 0.11% of 330,000 active; AID 463141;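 active = activation above the mean of all tested compounds plus 3 SD, cut at about 21% in these data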
Target sequence (P42574 whole entry D9A/D28A/D175A): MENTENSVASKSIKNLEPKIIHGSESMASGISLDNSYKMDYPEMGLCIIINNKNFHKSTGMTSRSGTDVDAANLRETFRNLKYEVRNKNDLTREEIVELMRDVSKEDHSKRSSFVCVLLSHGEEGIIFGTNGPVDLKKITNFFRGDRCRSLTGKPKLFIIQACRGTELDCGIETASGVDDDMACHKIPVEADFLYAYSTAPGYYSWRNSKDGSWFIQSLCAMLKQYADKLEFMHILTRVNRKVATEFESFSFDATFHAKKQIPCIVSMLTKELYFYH
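Evaluation: percent activation relative to control range; Material: Procaspase-3 D3A mutant, all three cleavage aspartates alanine; Compound: single dose, 8.5 µM nominal compound, 0.8% DMSO; Replication: one well per compound; Signal: absorbance at 405 nm, 0 and 120 min; Schedule: 1 h preincubation plus 2 h reaction at 25 °C.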
aDG glyco up: alpha-DG glycosylation activation. AID 624168. Pro5-aDG cells, alpha-DG glycosylation AlphaScreen (IIH6); 0% Pro5, 100% B10-LARGE cell signal. 0.22% of 360,000 active. activation, % at 10 µM;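 active = activation of at least 8% versus controls, or a plate z-score of at least 8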;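 note: Pro5 are CHO cells carrying HIG-tagged alpha-DG that lacks glycosylation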
MPTP inh: permeability transition pore inhibition; isolated mouse mitochondria, Ca2+ swelling absorbance, 30 min; inhibition, % at 10 µM; 1.4% of 360,000 active; AID 602449;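 active = inhibition of 50% or more, scaled per plate between neutral and stimulator controls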
procasp7 counter: counter-screen: procaspase-7 (human) activation | activation, % at 8.5 µM | AID 463210 | 0.093% of 330,000 active | recombinant procaspase-7, Ac-DEVD-pNA absorbance 405 nm; D23A/D198A/D206A triple mutant, cannot self-cleave; scale: DMSO 0, 5 µM enzyme 100;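 active = percent activation above the screen-wide mean plus 3 SD, cut at about 25% in these data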
Target sequence (P55210 whole entry D23A/D198A/D206A): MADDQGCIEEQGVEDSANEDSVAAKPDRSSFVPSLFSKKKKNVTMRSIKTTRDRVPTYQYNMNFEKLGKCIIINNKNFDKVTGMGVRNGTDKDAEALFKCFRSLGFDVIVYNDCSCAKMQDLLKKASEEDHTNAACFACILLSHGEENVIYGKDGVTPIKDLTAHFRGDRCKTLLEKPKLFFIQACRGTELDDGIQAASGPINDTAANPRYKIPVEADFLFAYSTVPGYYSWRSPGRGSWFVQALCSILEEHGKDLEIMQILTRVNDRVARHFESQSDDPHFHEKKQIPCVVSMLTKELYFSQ
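Assay system: Uncleavable procaspase-7 mutant enzyme | Input: 2 µM procaspase-7 mutant as dispensed | Timing: 1 h compound preincubation, 2 h substrate cleavage, 25 °C | Repeats: One well per compound | Control set: DMSO wells as 0%, DMSO with 5 µM added PC-7 as 100% | Technique: Epi-absorbance of released pNA at 405 nm, two timepoints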
NR3A LBD binder: modulators (binders) of human NR3A ligand-binding domain; NR3A LBD differential scanning fluorimetry, Tm shift; 0% = protein alone, 100% = glycine-bound protein; Tm shift relative to glycine control, % at 25 µM; 2.5% of 340,000 active; AID 1259313;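 active = melting temperature shift of at least 10% of the positive control shift, at one fixed dose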
Numbers stand for hits. Only some compounds are listed: those with a hit (about 3.7% of all), similar ones and a draw of the others.

How did O=C(NCc1ccco1)c1cccc(Nc2nc3ccc(Br)cc3[nH]2)c1 do in these assays?
procasp3 activ: inactive; aDG glyco up: inactive; MPTP inh: inactive; procasp7 counter: inactive; NR3A LBD binder: 13

What do the screens show for `COc1ccc(Cc2c(-c3cccc(Cl)c3)nc3ccc(C)cn23)c(C)c1`?
aDG glyco up: inactive; MPTP inh: inactive

How did COc1ccc(Cl)cc1N(CC(=O)Nc1ccccc1C(=O)NCc1ccco1)S(C)(=O)=O do in these assays?
procasp3 activ: inactive; aDG glyco up: inactive; MPTP inh: inactive; procasp7 counter: inactive; NR3A LBD binder: inactive

What do the screens show for `Cc1cccc(S(=O)(=O)c2c(N)n(-c3ccccc3)c3nc4ccccc4nc23)c1`?
procasp3 activ: inactive; aDG glyco up: inactive; MPTP inh: inactive; procasp7 counter: inactive; NR3A LBD binder: 11.5

Results for N#Cc1ccc(C23OCCN2CCn2c3c3ccccc3[n+]2[O-])cc1 (stereo unspecified) ?
procasp3 activ: inactive; aDG glyco up: inactive; MPTP inh: inactive; procasp7 counter: inactive; NR3A LBD binder: inactive

What do the screens show for `C/C(Nc1ccc(Cl)cc1)=C1/CCOC1=O`?
aDG glyco up: inactive; MPTP inh: inactive; NR3A LBD binder: inactive

How did Nc1[nH]c2cc([N+](=O)[O-])ccc2c1-c1ccccn1 do in these assays?
procasp3 activ: inactive; aDG glyco up: inactive; MPTP inh: inactive; procasp7 counter: inactive; NR3A LBD binder: 31.0

Results for COc1ccccc1N1CCN(C(=O)CC(NC(=O)c2ccccc2Cl)c2ccccc2)CC1 (stereo unspecified) ?
aDG glyco up: inactive; MPTP inh: inactive; NR3A LBD binder: inactive

What do the screens show for `O=C1NCCCc2c1no[n+]2[O-]`?
procasp3 activ: inactive; aDG glyco up: inactive; MPTP inh: inactive; procasp7 counter: inactive; NR3A LBD binder: 11

Results for O=C(C[C@H]1CC[C@H]2[C@@H](COC[C@@H](O)CN2Cc2cc(F)ccc2F)O1)NCc1ccc(Cl)cc1 ?
aDG glyco up: inactive; MPTP inh: inactive

What do the screens show for `Cc1ccc2nc(C3CCN(C(=O)NCc4ccccc4)CC3)[nH]c2c1`?
procasp3 activ: inactive; aDG glyco up: inactive; MPTP inh: inactive; procasp7 counter: inactive; NR3A LBD binder: inactive

Results for S=C(c1ccccc1)N1CCCc2ccccc21 ?
procasp3 activ: inactive; aDG glyco up: inactive; MPTP inh: inactive; procasp7 counter: inactive; NR3A LBD binder: 11.1

How did Cc1ccc(NC(=O)c2ccc(NS(=O)(=O)/C=C/c3ccccc3)cc2)nc1 do in these assays?
procasp3 activ: inactive; aDG glyco up: inactive; MPTP inh: inactive; procasp7 counter: inactive; NR3A LBD binder: 18

What do the screens show for `COc1ccc(-c2noc(-c3ccc4c(c3)OCO4)n2)cc1`?
procasp3 activ: inactive; aDG glyco up: inactive; MPTP inh: inactive; procasp7 counter: inactive; NR3A LBD binder: inactive

Results for CCCCNC(=O)c1cc2n(n1)C(C(F)(F)F)CC(c1ccccc1)N2 (stereo unspecified) ?
procasp3 activ: inactive; aDG glyco up: inactive; MPTP inh: inactive; procasp7 counter: inactive; NR3A LBD binder: inactive

What do the screens show for `CC(=O)c1ccc(NC(=S)Nc2ccc3cn[nH]c3c2)cc1`?
procasp3 activ: inactive; aDG glyco up: inactive; MPTP inh: inactive; procasp7 counter: inactive; NR3A LBD binder: 10

How did COc1cc(C(=O)Nc2nc(-c3cc(C)ccc3C)c(C)s2)ccc1OCC(=O)Nc1ccc(F)cc1 do in these assays?
procasp3 activ: inactive; aDG glyco up: inactive; MPTP inh: inactive; procasp7 counter: inactive; NR3A LBD binder: inactive

Results for CSc1ccc(-c2cccc3nncn23)cc1 ?
aDG glyco up: inactive; MPTP inh: inactive

How did O=C(O)c1cc(S(=O)(=O)N(Cc2ccccc2)c2ccc(Cl)cc2)ccc1Cl do in these assays?
procasp3 activ: inactive; aDG glyco up: inactive; MPTP inh: inactive; procasp7 counter: inactive; NR3A LBD binder: 39

Results for CCc1csc(CNC(=O)C2CCC(=O)N(Cc3cccc(F)c3)C2)n1 (stereo unspecified) ?
procasp3 activ: inactive; aDG glyco up: inactive; MPTP inh: inactive; procasp7 counter: inactive; NR3A LBD binder: 13

What do the screens show for `Cc1nn(C)cc1C(=O)Nc1cc(Oc2ccc(Cl)cc2)cc([N+](=O)[O-])c1`?
procasp3 activ: inactive; aDG glyco up: inactive; MPTP inh: inactive; procasp7 counter: inactive; NR3A LBD binder: 17.3

What do the screens show for `CC1CCc2c(sc3ncn(N)c(=N)c23)C1` (stereo unspecified)?
procasp3 activ: inactive; aDG glyco up: inactive; MPTP inh: inactive; procasp7 counter: inactive; NR3A LBD binder: inactive

How did Cc1ccc(NC(=S)N/N=C/c2ccc([N+](=O)[O-])s2)cc1 do in these assays?
procasp3 activ: inactive; aDG glyco up: inactive; MPTP inh: inactive; procasp7 counter: inactive; NR3A LBD binder: 23

What do the screens show for `O=C(Nc1nc2ccc(SC(F)F)cc2s1)c1ccc(NS(=O)(=O)c2ccc(F)c(F)c2)cc1`?
procasp3 activ: inactive; aDG glyco up: inactive; MPTP inh: inactive; procasp7 counter: inactive; NR3A LBD binder: 47.1

Results for CCN(CC)CC(O)CNc1ccnc2c(Cl)ccc(Cl)c12 (stereo unspecified) ?
aDG glyco up: inactive; MPTP inh: inactive; NR3A LBD binder: inactive

Results for COc1ccc(-c2nc3cc(C)c(Br)c(C)n3c2Cc2ccccc2)cc1OC ?
aDG glyco up: inactive; MPTP inh: inactive

How did CC(Oc1ccccc1)C(=O)Nc1ccc(F)c(S(=O)(=O)N2CCOCC2)c1 (stereo unspecified) do in these assays?
aDG glyco up: inactive; MPTP inh: inactive; NR3A LBD binder: inactive

How did Nc1c(S(=O)(=O)c2cccs2)c2nc3ccccc3nc2n1/N=C/c1cccc(O)c1 do in these assays?
procasp3 activ: inactive; aDG glyco up: inactive; MPTP inh: inactive; procasp7 counter: inactive; NR3A LBD binder: 28.2

How did Cc1ccc2c(NCc3ccco3)nc(NC(C)C)nc2c1 do in these assays?
aDG glyco up: inactive; MPTP inh: inactive

Results for COc1ccc(N2CCN(C(=O)CNC(=O)Cc3ccccc3)CC2)cc1 ?
procasp3 activ: inactive; aDG glyco up: inactive; MPTP inh: inactive; procasp7 counter: inactive; NR3A LBD binder: inactive

What do the screens show for `CC1CCCN(CC(O)COc2ccc(S(=O)(=O)N3CCCC3)cc2[N+](=O)[O-])C1` (stereo unspecified)?
procasp3 activ: inactive; aDG glyco up: inactive; MPTP inh: inactive; procasp7 counter: inactive; NR3A LBD binder: inactive

Results for COc1ccccc1C(=O)NCCC(=O)N1CCN(S(=O)(=O)c2ccccc2C(F)(F)F)CC1 ?
aDG glyco up: inactive; MPTP inh: inactive; NR3A LBD binder: inactive

What do the screens show for `Cc1ccc(NC(=O)N2N=C(c3ccc(F)cc3)CC2c2ccc(F)cc2)cc1` (stereo unspecified)?
procasp3 activ: inactive; aDG glyco up: inactive; MPTP inh: inactive; procasp7 counter: inactive; NR3A LBD binder: 19

What do the screens show for `COc1ccc2c(c1)cc(C(=O)N/N=C/c1c(O)c(C(=O)O)cc3ccccc13)n2C`?
procasp3 activ: inactive; aDG glyco up: inactive; MPTP inh: inactive; procasp7 counter: inactive; NR3A LBD binder: 11
